Results on six compounds are retold here after ChEMBL document CHEMBL3045328, “Substituted N-phenylpyrazine-2-carboxamides, their synthesis and evaluation as herbicides and abiotic elicitors” (Molecules, 2007).

pIC50: −log10 of the molar value.

Data set [1] in a line: Lipophilicity, log P of the compound. The data set is classed as physicochemical. The conditions noted are these: octanol/water.
The test system of a further data set is Chlorella vulgaris. Description: Antialgal activity in green algae Chlorella vulgaris assessed as reduction of chlorophyll content. The data set is classed as functional, organism-based. The following applies: for pIC50: Chlorella vulgaris, read-out: IC50. The method, boiled down: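 Algal suspensions (initial Chl 0.01 mg·L-1) grown 7 days, 16 h light/8 h dark, PAR 80 μmol/m2∙s, pH 7.2, with compound at 0.83–100 μmol·L-1 (DMSO ≤0.25%, same in controls). Chl extracted into methanol, read spectrophotometrically. IC50 = concentration halving chlorophyll versus control, or % of control ± S.D.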

The test system of a further data set is Spinacia oleracea. The data set is described as follows: Inhibition of photosynthetic electron transport in Spinacia oleracea (spinach) chloroplasts assessed as decrease in oxygen evolution measured after irradiated with 250 W halogen lamp by herbicidal assay in presence of electron acceptor 2,6-dichlorophenol-indophenol. In kind it is functional. The following applies: L., light or radiation study. The method, boiled down: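 Spinach chloroplasts in phosphate buffer (0.02 mol·L-1, pH 7.2) with sucrose 0.4 mol·L-1, MgCl2 0.005 mol·L-1, NaCl 0.015 mol·L-1; chlorophyll 30 mg/L. DCPIP photoreduction followed under ~100 W/m2 halogen light through 4 cm water filter, 22 °C. Compounds in DMSO (up to 4%). IC50 = molar concentration giving 50% drop in oxygen evolution versus untreated control.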

As to `Cc1ccc(NC(=O)c2cncc(Cl)n2)cc1I`, the lipophilicity (logP) (usually a log measure of how a compound divides between an organic and an aqueous phase) in data set [1] amounted to 3.33. Besides, in the data set on Chlorella vulgaris, the IC50 result was “ND(Insoluble)”. In the data set with Spinacia oleracea, the negative logarithm of the IC50 (pIC50) – broadly, −log10 of the IC50, conventionally taken in molar units – is 4.29.

As to `Cc1cc(NC(=O)c2cnc(C(C)(C)C)cn2)ccc1Cl`, in data set [1], the logP came out at 3.76. Besides, the results for the pIC50 in the data set with Chlorella vulgaris and in the data set with Spinacia oleracea were 4.36 and 3.72, respectively.

In data set [1], `CC(C)(C)c1ncc(C(=O)Nc2ccccc2F)nc1Cl` registered a logP of 3.78. For the same compound, the pIC50 in the data set with Chlorella vulgaris was 4.05; with Spinacia oleracea, 4.16.

`CC(C)(C)c1ncc(C(=O)Nc2ccc(C(F)(F)F)cc2)nc1Cl` registered a logP in data set [1] of 4.54. Moreover, the IC50 result in the data set on Chlorella vulgaris is listed as “ND(Insoluble)”. The pIC50 with Spinacia oleracea is 3.74.

Regarding `Cc1cc(NC(=O)c2cncc(Cl)n2)ccc1Cl`, in data set [1], the logP came out at 2.53. The pIC50 in the data set on Chlorella vulgaris was 4.10; in the data set on Spinacia oleracea it was 3.23.

In the case of `CN(C)C(=O)Nc1ccc(Cl)c(Cl)c1` [DCMU], the logP in data set [1] was 2.76.
